Source: ChEMBL document CHEMBL1138564, “Microwave-induced synthesis and anti-microbial activities of 7,10,11,12-tetrahydrobenzo[c]acridin-8(9H)-one derivatives” (2009)
≈ marks a conversion by molar mass, not a printed value. Calls of active or inactive are those of the source. The calls are words filed in the database; no cut-off is given here.

Key:
Assay type in all cases: functional
Lipomyces lipofer = experiment: Antimicrobial activity against Lipomyces lipofer NCIM 3252 at 500 ug/disk after 72 hrs by disk diffusion method
Summary of the method: (§1)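 Disc diffusion on Sabouraud's dextrose agar. 100 µl of fungal suspension at 10⁶ CFU/ml is spread on the plate. Discs carry test compounds at two loadings in DMSO; DMSO alone is the negative control. Clotrimazole disc is the positive reference. Plates are incubated at 27 °C for 72 h, and the zone of inhibition diameter is measured.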

Proteus vulgaris [1] = experiment: Antimicrobial activity against Proteus vulgaris NCIM 2027 at 1000 ug/disk after 24 hrs by disk diffusion method
Summary of the method: (§2)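 Disc diffusion on Mueller–Hinton agar. 100 µl of bacterial suspension at 10⁸ CFU/ml is spread on the plate. Discs carry test compounds at two loadings, dissolved in DMSO; DMSO alone serves as negative control. Ofloxacin disc is the positive reference. Plates are incubated at 37 °C for 24 h, and the inhibition zone diameter is measured.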

Proteus vulgaris [2] = experiment: Antimicrobial activity against Proteus vulgaris NCIM 2027 at 500 ug/disk after 24 hrs by disk diffusion method; summary of the method: as §2
Klebsiella aerogenes [3] = experiment: Antimicrobial activity against Klebsiella aerogenes NCIM 2239 at 1000 ug/disk after 24 hrs by disk diffusion method; conditions: NCIM 2239, 24 h, read-out: DIZ; summary of the method: as §2
Penicillium chrysogenum [4] = experiment: Antimicrobial activity against Penicillium chrysogenum NCIM 707 at 500 ug/disk after 72 hrs by disk diffusion method; summary of the method: as §1
Aspergillus flavus [5] = experiment: Antimicrobial activity against Aspergillus flavus NCIM 902 at 1000 ug/disk after 72 hrs by disk diffusion method; conditions: NCIM 902, 72 h, read-out: DIZ; summary of the method: as §1
Escherichia coli [6] = experiment: Antimicrobial activity against Escherichia coli NCIM 2065 after 24 hrs by serial dilution method; conditions: NCIM 2065, 24 h
Summary of the method: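 Broth dilution MIC in nutrient broth, run only for organisms found sensitive in disc diffusion. Compounds are two-fold serially diluted in 1 ml sterile broth per tube, spanning 3.9 to 1000. Inoculated tubes are incubated at 37 °C for 24 h.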

Bacillus cereus [7] = experiment: Antimicrobial activity against Bacillus cereus NCIM 2155 at 1000 ug/disk after 24 hrs by disk diffusion method; summary of the method: as §2
Aspergillus parasiticus [8] = experiment: Antimicrobial activity against Aspergillus parasiticus NCIM 904 at 500 ug/disk after 72 hrs by disk diffusion method; conditions: NCIM 904, 72 h, read-out: DIZ; summary of the method: as §1
[9] = test system: Rhodococcus corynebacterioides; experiment: Antimicrobial activity against Corynebacterium rubrum NCIM 2252 at 1000 ug/disk after 24 hrs by disk diffusion method; conditions: Rhodococcoides corynebacterioides, NCIM 2252, 24 h; read-out: DIZ; summary of the method: as §2
Trichoderma viride [10] = experiment: Antimicrobial activity against Trichoderma viride NCIM 1195 after 72 hrs by serial dilution method; conditions: NCIM 1195, 72 h
Summary of the method: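 MIC by broth dilution in Sabouraud's dextrose broth, run only on fungi found sensitive in the disc assay. Twofold serial dilutions were made in 1 ml broth per tube, covering 3.9 to 1000. Inoculated tubes were incubated at 27 °C for 72 h.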

Staphylococcus = experiment: Antimicrobial activity against Staphylococcus albus NCIM 2178 at 1000 ug/disk after 24 hrs by disk diffusion method
Summary of the method: (§3)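 Disc diffusion. 100 µl of bacterial suspension at 10⁸ CFU/ml was spread on Mueller–Hinton agar. Discs loaded with test compound dissolved in DMSO were placed on the lawn, with a DMSO-only disc as negative control. Plates were incubated at 37 °C for 24 h, and the inhibition zone diameter was measured.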

Trichoderma viride [11] = experiment: Antimicrobial activity against Trichoderma viride NCIM 1195 at 500 ug/disk after 72 hrs by disk diffusion method; conditions: NCIM 1195, 72 h, read-out: DIZ
Summary of the method: (§4)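 Fungal disc diffusion. 100 µl of suspension at 10⁶ CFU/ml was spread on Sabouraud's dextrose agar. Discs carrying test compound in DMSO were applied, with a DMSO-only disc as negative control. Plates were incubated at 27 °C for 72 h, and the zone of inhibition diameter was measured.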

Rhodotorula mucilaginosa [12] = experiment: Antimicrobial activity against Rhodotorula rubra NCIM 3174 at 500 ug/disk after 72 hrs by disk diffusion method; conditions: NCIM 3174, 72 h, read-out: DIZ; summary of the method: as §4
Penicillium chrysogenum [13] = experiment: Antimicrobial activity against Penicillium chrysogenum NCIM 707 at 1000 ug/disk after 72 hrs by disk diffusion method; summary of the method: as §1
Trichoderma viride [14] = experiment: Antimicrobial activity against Trichoderma viride NCIM 1195 at 1000 ug/disk after 72 hrs by disk diffusion method; conditions: NCIM 1195, 72 h, read-out: DIZ; summary of the method: as §4
Aspergillus flavus [15] = experiment: Antimicrobial activity against Aspergillus flavus NCIM 902 at 500 ug/disk after 72 hrs by disk diffusion method; conditions: NCIM 902, 72 h, read-out: DIZ; summary of the method: as §1
Pseudomonas aeruginosa [16] = experiment: Antimicrobial activity against Pseudomonas aeruginosa NCIM 2200 at 1000 ug/disk after 24 hrs by disk diffusion method; summary of the method: as §2
Rhodotorula mucilaginosa [17] = experiment: Antimicrobial activity against Rhodotorula rubra NCIM 3174 at 1000 ug/disk after 72 hrs by disk diffusion method; conditions: NCIM 3174, 72 h, read-out: DIZ; summary of the method: as §4
Bacillus cereus [18] = experiment: Antimicrobial activity against Bacillus cereus NCIM 2155 at 500 ug/disk after 24 hrs by disk diffusion method; summary of the method: as §2
Aspergillus parasiticus [19] = experiment: Antimicrobial activity against Aspergillus parasiticus NCIM 904 after 72 hrs by serial dilution method; conditions: NCIM 904, 72 h
Summary of the method: (§5)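 MIC by broth dilution in Sabouraud's dextrose broth, only for fungi sensitive in disc diffusion. Two-fold serial dilutions of compounds are made in 1 ml broth per tube, range 3.9 to 1000. Inoculated tubes are incubated at 27 °C for 72 h.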

Aliivibrio fischeri [20] = experiment: Antimicrobial activity against Vibrio fischeri NCIM 2154 at 1000 ug/disk after 24 hrs by disk diffusion method; conditions: NCIM 2154, 24 h, read-out: DIZ; summary of the method: as §3
Aspergillus fumigatus = experiment: Antimicrobial activity against Aspergillus fumigatus NCIM 902 at 1000 ug/disk after 72 hrs by disk diffusion method; conditions: NCIM 902, 72 h, read-out: DIZ; summary of the method: as §1
[21] = test system: Rhodococcus corynebacterioides; experiment: Antimicrobial activity against Corynebacterium rubrum NCIM 2252 at 500 ug/disk after 24 hrs by disk diffusion method; conditions: Rhodococcoides corynebacterioides, NCIM 2252, 24 h; read-out: DIZ; summary of the method: as §2
Bacillus subtilis = experiment: Antimicrobial activity against Bacillus subtilis NCIM 2063 at 500 ug/disk after 24 hrs by disk diffusion method; conditions: NCIM 2063, 24 h, read-out: DIZ; summary of the method: as §2
Salmonella typhimurium = experiment: Antimicrobial activity against Salmonella Typhimurium NCIM 2501 at 1000 ug/disk after 24 hrs by disk diffusion method; summary of the method: as §3
Pseudomonas aeruginosa [22] = experiment: Antimicrobial activity against Pseudomonas aeruginosa NCIM 2200 at 500 ug/disk after 24 hrs by disk diffusion method; summary of the method: as §3
Aliivibrio fischeri [23] = experiment: Antimicrobial activity against Vibrio fischeri NCIM 2154 at 500 ug/disk after 24 hrs by disk diffusion method; conditions: NCIM 2154, 24 h, read-out: DIZ; summary of the method: as §3
Aspergillus flavus [24] = experiment: Antimicrobial activity against Aspergillus flavus NCIM 902 after 72 hrs by serial dilution method; conditions: NCIM 535, 72 h, in the assay text read “NCIM 535” for “NCIM 902”; summary of the method: as §5
Escherichia coli [25] = experiment: Antimicrobial activity against Escherichia coli NCIM 2065 at 500 ug/disk after 24 hrs by disk diffusion method; conditions: NCIM 2065, 24 h, read-out: DIZ; summary of the method: as §2
Escherichia coli [26] = experiment: Antimicrobial activity against Escherichia coli NCIM 2065 at 1000 ug/disk after 24 hrs by disk diffusion method; conditions: NCIM 2065, 24 h, read-out: DIZ; summary of the method: as §2
Klebsiella aerogenes [27] = experiment: Antimicrobial activity against Klebsiella aerogenes NCIM 2239 at 500 ug/disk after 24 hrs by disk diffusion method; summary of the method: as §2

Structure (SMILES)	zone of inhibition at 1000 µg/disc (Klebsiella aerogenes [3])	diameter of the inhibition zone (DIZ) (Penicillium chrysogenum [4])	zone of inhibition at 1000 µg/disc (Aspergillus flavus [5])	MIC (Escherichia coli [6])	zone of inhibition at 500 µg/disc (Aspergillus parasiticus [8])	zone of inhibition at 1000 µg/disc [9]	MIC (Trichoderma viride [10])	zone of inhibition at 500 µg/disc (Trichoderma viride [11])	zone of inhibition at 500 µg/disc (Rhodotorula mucilaginosa [12])	diameter of the inhibition zone (DIZ) (Penicillium chrysogenum [13])	zone of inhibition at 1000 µg/disc (Trichoderma viride [14])	zone of inhibition at 500 µg/disc (Aspergillus flavus [15])	diameter of the inhibition zone (DIZ) (Pseudomonas aeruginosa [16])	zone of inhibition at 1000 µg/disc (Rhodotorula mucilaginosa [17])	MIC (Aspergillus parasiticus [19])	zone of inhibition at 1000 µg/disc (Aliivibrio fischeri [20])	zone of inhibition at 1000 µg/disc (Aspergillus fumigatus)	zone of inhibition at 500 µg/disc [21]	zone of inhibition at 500 µg/disc (Bacillus subtilis)	diameter of the inhibition zone (DIZ) (Pseudomonas aeruginosa [22])	further results
O=C1CCCC2=C1C(c1cccc(Cl)c1)c1ccc3ccccc3c1N2 (centres undefined)	9 mm	inactive	11 mm	62.5 µg/mL (≈ 174 µM)	12 mm	9 mm	125 µg/mL (≈ 347 µM)	8 mm	8 mm	inactive	10 mm	9 mm	inactive	10 mm	15.6 µg/mL (≈ 43.4 µM)	10 mm	12 mm	7 mm	8 mm	inactive	diameter of the inhibition zone (DIZ) (Lipomyces lipofer): inactive; diameter of the inhibition zone (DIZ) (Proteus vulgaris [1]): inactive; diameter of the inhibition zone (DIZ) (Proteus vulgaris [2]): inactive; diameter of the inhibition zone (DIZ) (Bacillus cereus [7]): inactive; diameter of the inhibition zone (DIZ) (Staphylococcus): inactive; diameter of the inhibition zone (DIZ) (Bacillus cereus [18]): inactive; diameter of the inhibition zone (DIZ) (Salmonella typhimurium; Salmonella enterica subsp. enterica serovar Typhimurium): inactive; zone of inhibition at 500 µg/disc (Aliivibrio fischeri [23]): 9 mm; MIC (Aspergillus flavus [24]): 62.5 µg/mL (≈ 174 µM); zone of inhibition at 500 µg/disc (Escherichia coli [25]): 7 mm; zone of inhibition at 1000 µg/disc (Escherichia coli [26]): 9 mm; diameter of the inhibition zone (DIZ) (Klebsiella aerogenes [27]): inactive
O=C1CCCC2=C1C(c1cccc([N+](=O)[O-])c1)c1ccc3ccccc3c1N2 (centres undefined)	9 mm	inactive	12 mm	31.2 µg/mL (≈ 84.2 µM)	11 mm	8 mm	62.5 µg/mL (≈ 169 µM)	9 mm	10 mm	inactive	10 mm	8 mm	inactive	14 mm	15.6 µg/mL (≈ 42.1 µM)	9 mm	9 mm	7 mm	10 mm	inactive	zone of inhibition at 500 µg/disc (Lipomyces lipofer; NCIM 3252, 72 h, read-out: DIZ): 8 mm; zone of inhibition at 1000 µg/disc (Proteus vulgaris [1]; NCIM 2027, 24 h, read-out: DIZ): 9 mm; zone of inhibition at 500 µg/disc (Proteus vulgaris [2]; NCIM 2027, 24 h, read-out: DIZ): 7 mm; zone of inhibition at 1000 µg/disc (Bacillus cereus [7]; NCIM 2155, 24 h, read-out: DIZ): 10 mm; zone of inhibition at 1000 µg/disc (Staphylococcus; NCIM 2178, 24 h, read-out: DIZ): 11 mm; zone of inhibition at 500 µg/disc (Bacillus cereus [18]; NCIM 2155, 24 h, read-out: DIZ): 7 mm; zone of inhibition at 1000 µg/disc (Salmonella typhimurium; Salmonella enterica, NCIM 2501, 24 h, read-out: DIZ): 10 mm; zone of inhibition at 500 µg/disc (Aliivibrio fischeri [23]): 7 mm; MIC (Aspergillus flavus [24]): 31.2 µg/mL (≈ 84.2 µM); zone of inhibition at 500 µg/disc (Escherichia coli [25]): 9 mm; zone of inhibition at 1000 µg/disc (Escherichia coli [26]): 12 mm; zone of inhibition at 500 µg/disc (Klebsiella aerogenes [27]; NCIM 2239, 24 h, read-out: DIZ): 7 mm
